Data reported in ChEMBL document CHEMBL3400023, “Synthesis and evaluation of novel amide amino-β-lactam derivatives as cholesterol absorption inhibitors” (Bioorg Med Chem, 2015).
Blank lines part the entries; values can stand above or below the molecule they belong to.

Assays:
[1] = Cytotoxicity against MDCK2 cells dosed with micelles after 1 hr; parameters: species or system Canis lupus familiaris; conditions: dog, mdck-ii
Procedure, shortened: (§1)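 MDCKII cells (wild type or stably expressing hNPC1L1, G418-maintained) seeded at 2 × 10^5 cells/mL 24 h ahead in DMEM/10% FCS. Cells exposed for 1 h, then viability read by MTT assay.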

[2] = Cytotoxicity against MDCK2 cells expressing human NPC1L1 dosed with micelles after 1 hr; parameters: species or system Canis lupus familiaris; conditions: dog, mdck-ii; procedure, shortened: as §1
[3] = molecular target: T1, NPC1-like intracellular cholesterol transporter 1 (Homo sapiens) (UniProt Q9UHC9); experiment: Inhibition of human NPC1L1 transfected in MDCK2 cells assessed as [3H]cholesterol uptake at 60 uM after 1 hr by liquid scintillation counting analysis; format: cell-based; conditions: MDCK-II
T1 sequence (whole entry): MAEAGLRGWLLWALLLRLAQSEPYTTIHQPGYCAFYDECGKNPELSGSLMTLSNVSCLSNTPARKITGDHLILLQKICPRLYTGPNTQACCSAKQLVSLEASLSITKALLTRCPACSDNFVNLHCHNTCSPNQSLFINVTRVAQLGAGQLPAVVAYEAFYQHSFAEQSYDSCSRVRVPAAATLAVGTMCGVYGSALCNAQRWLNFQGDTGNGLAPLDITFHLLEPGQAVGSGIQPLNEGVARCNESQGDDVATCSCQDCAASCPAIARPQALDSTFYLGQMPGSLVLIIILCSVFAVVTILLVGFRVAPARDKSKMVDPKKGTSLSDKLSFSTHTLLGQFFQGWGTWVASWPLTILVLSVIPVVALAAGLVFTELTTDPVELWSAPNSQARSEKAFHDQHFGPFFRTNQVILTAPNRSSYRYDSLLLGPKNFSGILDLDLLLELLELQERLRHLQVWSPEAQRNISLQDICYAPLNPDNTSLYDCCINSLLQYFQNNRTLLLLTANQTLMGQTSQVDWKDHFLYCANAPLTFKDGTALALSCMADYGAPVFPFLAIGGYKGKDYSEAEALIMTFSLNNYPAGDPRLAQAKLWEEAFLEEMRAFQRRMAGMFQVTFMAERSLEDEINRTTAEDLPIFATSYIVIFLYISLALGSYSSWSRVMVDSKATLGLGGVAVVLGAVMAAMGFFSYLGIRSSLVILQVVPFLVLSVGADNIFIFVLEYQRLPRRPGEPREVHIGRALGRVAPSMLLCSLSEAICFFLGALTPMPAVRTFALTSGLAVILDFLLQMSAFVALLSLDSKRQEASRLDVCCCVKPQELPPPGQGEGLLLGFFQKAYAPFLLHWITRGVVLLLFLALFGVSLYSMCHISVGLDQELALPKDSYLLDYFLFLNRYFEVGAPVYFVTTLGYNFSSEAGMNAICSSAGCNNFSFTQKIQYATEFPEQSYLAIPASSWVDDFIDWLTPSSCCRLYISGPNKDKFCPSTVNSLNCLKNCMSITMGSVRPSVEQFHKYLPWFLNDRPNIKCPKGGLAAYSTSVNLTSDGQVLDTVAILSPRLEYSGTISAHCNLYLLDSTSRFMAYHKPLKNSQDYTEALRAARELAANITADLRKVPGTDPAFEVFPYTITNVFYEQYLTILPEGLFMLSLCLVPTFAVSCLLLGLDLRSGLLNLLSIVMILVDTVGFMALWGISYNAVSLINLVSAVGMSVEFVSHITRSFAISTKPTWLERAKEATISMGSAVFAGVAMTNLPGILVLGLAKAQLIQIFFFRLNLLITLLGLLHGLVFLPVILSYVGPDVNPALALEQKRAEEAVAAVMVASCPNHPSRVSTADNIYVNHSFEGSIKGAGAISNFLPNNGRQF
Procedure, shortened: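 hNPC1L1/MDCKII cells were seeded in DMEM with 5% LPDS 24 h before treatment, then PBS-washed. Cells were exposed for 1 h to micellar medium carrying [3H]cholesterol (0.18 μCi/mL) plus compound (0–200 μM). They were washed with ice-cold 0.2% fatty acid-free BSA and lysed, and lysate counted by scintillation. Counts were normalised to protein (CPM/mg) and expressed as % inhibition versus untreated cells. Duplicates, three independent experiments.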

Compound: O=C(Cc1ccc(F)cc1)N[C@H]1C(=O)N(c2ccc(F)cc2)[C@@H]1c1ccc(O)cc1
Activity [1]: Non-toxic
Activity [2]: Non-toxic

Compound: O=C(Cc1ccccc1)N[C@H]1C(=O)N(c2ccc(F)cc2)[C@@H]1c1ccc(O)cc1
Activity [1]: Non-toxic
Activity [2]: Non-toxic

inhibition [3]: 40%
Compound: O=C1[C@H](CC[C@H](O)c2ccc(F)cc2)[C@@H](c2ccc(O)cc2)N1c1ccc(F)cc1 [EZETIMIBE]
Activity [1]: Non-toxic
Activity [2]: Non-toxic

inhibition [3]: 60%
Compound: O=C(N[C@H]1C(=O)N(c2ccc(F)cc2)[C@@H]1c1ccc(O)cc1)c1ccccc1
Activity [1]: Non-toxic
Activity [2]: Non-toxic

inhibition [3]: 60%
Compound: O=C(N[C@H]1C(=O)N(c2ccc(F)cc2)[C@@H]1c1ccc(O)cc1)c1ccc(F)cc1
Activity [1]: Non-toxic
Activity [2]: Non-toxic

Compound: O=C(/C=C/c1ccccc1)N[C@H]1C(=O)N(c2ccc(F)cc2)[C@@H]1c1ccc(O)cc1
Activity [1]: Non-toxic
Activity [2]: Non-toxic

Compound: O=C(/C=C/c1ccc(F)cc1)N[C@H]1C(=O)N(c2ccc(F)cc2)[C@@H]1c1ccc(O)cc1
Activity [1]: Non-toxic
Activity [2]: Non-toxic
